Assays:
[1] = MTT cell viability, compound alone; assay type: cell-based, human; conditions: human, SH-SY5Y neuroblastoma cells
How it was run: (§1)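 Cells were SH-SY5Y grown in DMEM/F12 with 10% FBS at 37 °C and 5% CO₂, seeded at 5×10⁴ cells/well, and given fresh medium with 0.9 µM compound alone 24 h after plating. After 24 h, MTT (5 mg/mL stock) was added for 4 h, then isopropanol/0.04 mol/L HCl overnight. Read OD570 minus OD700, normalised to untreated and 100% death controls. Triplicate wells, three plates, mean±SEM, kept in the dark.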

[2] = Solubility check; assay type: physicochemical
[3] = test system: SH-SY5Y cells; assay: MTT cell viability, compound alone; assay type: cell-based, human; conditions: SH-SY5Y, 24 h; for Viability C. Compound alone: 0.9 µM compound, mean±SEM
How it was run: as §1

[4] = biological target: T1, Aβ (1–42) (Homo sapiens, UniProt P05067); assay: SDS-PAGE and western blotting of Aβ; assay type: biochemical; conditions: for Smear bands in SDS-PAGE: 30 µM compound, 24 h, 37 °C; for Effects on Aβ aggregation (in words): derivatives without hydroxy groups on the aromatic groups
How it was run: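 Aβ(1–42) monomerized in HFIP (1 mM, 37 °C, 1 h), diluted to 10 µM in PBS with 30 µM test compound (final; DMSO vehicle), incubated 24 h at 37 °C. Diluted to 2.25 µM in unheated SDS buffer, run on 10–20% gels, blotted to PVDF and probed with 6E10 then HRP anti-mouse, with chemiluminescence detection. Band intensities per range were read against marker. Means±SEM, ≥3 independent experiments, ANOVA/Dunnett vs DMSO.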

[5] = test system: SH-SY5Y cells; assay: MTT cell viability, simultaneous treatment with Aβ aggregates and the compounds; assay type: cell-based, human; conditions: 24 h, 0.3 µM Aβ aggregates, 0.9 µM compound
How it was run: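 Aβ(1–42) was HFIP-pretreated, taken up at 5 mM in DMSO, diluted to 10 µM in PBS and aggregated 24 h at 37 °C. SH-SY5Y cells (5×10⁴/well, 24 h after plating) received 0.3 µM of these aggregates plus 0.9 µM compound together for 24 h. Read-out was MTT (4 h), OD570−OD700, as % of untreated and 100% death controls. Triplicate wells in ≥3 independent runs; ANOVA/Dunnett against DMSO vehicle.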

[6] = test system: amyloid plaques; conditions: transgenic mouse model of AD, injection via the tail vein; cited from earlier work
[7] = biological target: T1, Aβ (1–42); assay: Native gel electrophoresis of Aβ; assay type: biochemical; conditions: 30 µM compound, 24 h, 37 °C
How it was run: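 HFIP-pretreated Aβ(1–42) (5 mM DMSO stock) was diluted to 10 µM in PBS with 30 µM compound (1.5 mM DMSO stock) and held 24 h at 37 °C in the dark; DMSO served as vehicle. Samples were brought to 2.25 µM in native sample buffer, run on 5–20% gels at 100 V for 4 h at 4 °C and transferred to PVDF. Blots used 6E10 anti-Aβ (1:1000), HRP anti-mouse (1:20,000) and chemiluminescence.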

[8] = test system: Aβ; conditions: cited from earlier work
[9] = biological target: Aβ aggregates (Homo sapiens, UniProt P05067); assay: Thioflavin T fluorescence competition assay; assay type: binding
[10] = test system: APP/PS1 mice; conditions: cited from earlier work
[11] = all ranges of 15–20, 20–37, 37–75, and 75–200 kDa

T1 sequence (P05067 672-713): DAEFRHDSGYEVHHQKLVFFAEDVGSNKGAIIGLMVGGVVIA
Aβ aggregates, sequence (P05067 672-713): as above

Compound: COc1cc(/C=C/C(=O)CC(=O)/C=C/c2ccc(O)c(OC)c2)ccc1O [Cur, Curcumin, reference compound]
- viability at 24 h, 0.9 µM [1]: 97.5 ± 7.3%
- Solubility / precipitation ([2]; 30 µM in PBS with DMSO): no precipitation
- Solubility / precipitation ([2]; 200 µM solution): clearly observed precipitates

Compound: COc1cc(C=CC(=O)CC(=O)C=Cc2ccc(O)c(OC(F)(F)F)c2)ccc1O [SY2, 1-[(4-Hydroxy-3-methoxy)phenyl]-7-[(4-hydroxy-3-trifluoromethoxy)phenyl]-1,6-heptadiene-3,5-dione]
- Viability C. Compound alone [3]: 101.4±2.0%
- Densities of the bands of Aβ (1–42) vs vehicle control (in words) ([4]; only in the range of 15–20 kDa): significant increases

Compound: COc1cc(C=CC(=O)CC(=O)C=Cc2cc(C(F)(F)F)cc(C(F)(F)F)c2)ccc1O [SY4, 1-[(4-Hydroxy-3-methoxy)phenyl]-7-[3,5-bis(trifluoromethyl)phenyl]-1,6-heptadiene-3,5-dione]
- Cell viability after simultaneous treatment vs vehicle control (in words) [5]: significant reduction in cell viability
- Viability C. Compound alone [3]: 91.6±3.2%

Compound: COC(=O)CCC(C(=O)C=Cc1ccc(O)c(OC(F)(F)F)c1)C(=O)C=Cc1ccc(O)c(OC(F)(F)F)c1 (stereo not drawn) [SY5, 1,7-bis (4′-hydroxy-3′-trifluoromethoxyphenyl)-4-methoxycarbonylethyl-1,6-heptadiene-3,5-dione]
- Binding to amyloid plaques in brain [6]: bound to amyloid plaques
- Blood–brain barrier penetration [6]: penetrated the blood–brain barrier
- viability at 24 h, 0.9 µM [1]: 102 ± 3.6%
- Smear bands in SDS-PAGE [4]: Marked smear bands
- Densities of the bands of Aβ (1–42) vs vehicle control (in words) [4, 11]: significant increases
- Smear bands in native-PAGE [7]: Marked smear bands
- Inhibition of Aβ aggregation ([8]; 30 µM, ref our previous study): significant inhibition of Aβ aggregation
- Formation of higher molecular size Aβ aggregates ([8]; incubated with Aβ during the aggregation state in vitro): inhibit the formation of higher molecular size Aβ aggregates
- IC50 [9]: 440 nM
- Amyloid deposition [10]: reduce amyloid deposition
- Cognitive decline [10]: inhibit cognitive decline
- Solubility / precipitation ([2]; 30 µM in PBS with DMSO): no precipitation

Compound: COc1ccc(C=CC(=O)CC(=O)C=Cc2ccc(OC)c(F)c2)cc1F [SY9, 1,7-Bis[(3-fluoro-4-methoxy)phenyl]-1,6-heptadiene-3,5-dione]
- Viability C. Compound alone [3]: 94.2±2.5%
- Effects on Aβ aggregation (in words) [4]: no effects on Aβ aggregation

Compound: COC(=O)CCC(C(=O)C=Cc1cc(F)c(O)c(F)c1)C(=O)C=Cc1cc(F)c(O)c(F)c1 (stereo not drawn) [SY16, 1,7-Bis[(4-hydroxy-3,5-difluoro)phenyl]-4-methoxycarbonylethyl-1,6-hexadiene-3,5-dione]
- Viability C. Compound alone [3]: 94.1±2.8%

Compound: COc1ccc(C=CC(=O)C(C)C(=O)C=Cc2ccc(OC)c(OC(F)(F)F)c2)cc1OC(F)(F)F (stereo not drawn) [SY18, 1,7-Bis[(4-methoxy-3-trifluoromethoxy)phenyl]-4-methyl-1,6-hexadiene-3,5-dione]
- Cell viability after treatment with compound alone (in words) ([3]; 0.9 µM): significantly reduced cell viability
- Viability C. Compound alone [3]: 69.5±7.7 %
- Effects on Aβ aggregation (in words) [4]: no effects on Aβ aggregation

Compound: COCOc1ccc(C=CC(=O)C(CCC(=O)OC(C)(C)C)C(=O)C=Cc2ccc(OCOC)c(OC(F)(F)F)c2)cc1OC(F)(F)F (stereo not drawn) [SY22, 1,7-Bis[(4-methoxymethoxy-3-trifluoromethoxy)phenyl]-4-(1,1-dimethylethoxy)carbonylethyl-1,6-hexadiene-3,5-dione]
- Viability C. Compound alone [3]: 95.8±3.6%
- Effects on Aβ aggregation (in words) [4]: no effects on Aβ aggregation

Compound: COC(=O)CCC(C(=O)C=Cc1ccc(O)c(OC)c1)C(=O)C=Cc1ccc(O)c(OC)c1 (stereo not drawn) [SY23, 1,7-Bis[(4-hydroxy-3-methoxy)phenyl]-4-methoxycarbonylethyl-1,6-heptadiene-3,5-dione]
- Viability C. Compound alone [3]: 97.9±2.4%

Compound: O=C(C=Cc1ccc(O)c(OC(F)(F)F)c1)C(CCOCCOCCOCCOC1CCCCO1)C(=O)C=Cc1ccc(O)c(OC(F)(F)F)c1 (stereo not drawn) [SY27, 1,7-Bis[(4-hydroxy-3-trifluoromethoxy)phenyl]-4-[11-(2-tetrahydropyranyloxy)-3,6,9-trioxaundec-1yl]-1,6-heptadiene-3,5-dione]
- Viability C. Compound alone [3]: 98.5±5.3%

Compound: O=C(C=Cc1ccc(O)c(OC(F)(F)F)c1)C(CCOC1CCCCO1)C(=O)C=Cc1ccc(O)c(OC(F)(F)F)c1 (stereo not drawn) [SY33, 1,7-Bis[(4-hydroxy-3-trifluoromethoxy)phenyl]-4-(2-tetrahydropyranyloxy)ethyl-1,6-heptadiene-3,5-dione]
- Viability C. Compound alone [3]: 97.8±4.2%
- Smear bands in SDS-PAGE [4]: Marked smear bands
- Densities of the bands of Aβ (1–42) vs vehicle control (in words) [4, 11]: significant increases
- Smear bands in native-PAGE [7]: Marked smear bands
- Solubility / precipitation ([2]; 30 µM in PBS with DMSO): no precipitation

Compound: COC(=O)COc1ccc(C=CC(=O)CC(=O)C=Cc2ccc(O)c(OC)c2)cc1OC [SY35, 1-[(4-Hydroxy-3-methoxy)phenyl]-7-[(3-methoxy-4-methoxycarbonylmethoxy)phenyl]-1,6-heptadiene-3,5-dione]
- Viability C. Compound alone [3]: 93.7±2.9%

Compound: COC(=O)CCC(C(=O)C=Cc1ccc(O)c(OC(F)(F)F)c1)C(=O)C=Cc1ccco1 (stereo not drawn) [SY37, 1-[(4-Hydroxy-3-trifluoromethoxy)phenyl]-7-(2-furyl)-4-methoxycarbonylethyl-1,6-heptadiene-3,5-dione]
- Viability C. Compound alone [3]: 93.0±4.1%
- Densities of the bands of Aβ (1–42) vs vehicle control (in words) ([4]; only in the range of 20–37 kDa): significant increases

Compound: COC(=O)CCC(C(=O)C=Cc1ccc(O)c(F)c1)C(=O)C=Cc1ccc(O)c(F)c1 (stereo not drawn) [SY38, 1,7-Bis[(4-hydroxy-3-fluoro)phenyl]-4-methoxycarbonylethyl-1,6-heptadiene-3,5-dione]
- Viability C. Compound alone [3]: 91.6±3.9%
- Densities of the bands of Aβ (1–42) vs vehicle control (in words) ([4]; only in the range of 20–37 kDa): significant increases

Compound: CCC(C(=O)C=Cc1ccc(O)c(OC(F)(F)F)c1)C(=O)C=Cc1ccc(O)c(OC(F)(F)F)c1 (stereo not drawn) [SY41, 1,7-Bis[(4-hydroxy-3-trifluoromethoxy)phenyl]-4-ethyl-1,6-heptadiene-3,5-dione]
- Viability C. Compound alone [3]: 93.4±5.9%

Compound: COc1ccc(C=CC(=O)C(CCC(=O)OC(C)(C)C)C(=O)C=Cc2ccc(OC)c(F)c2)cc1F (stereo not drawn) [SY42, 1,7-Bis[(3-fluoro-4-methoxy)phenyl]-4-(1,1-dimethylethoxy)carbonylethyl-1,6-heptadiene-3,5-dione]
- Viability C. Compound alone [3]: 88.6±6.3%
- Effects on Aβ aggregation (in words) [4]: no effects on Aβ aggregation

Reference: article PMC5669405 (Biochemistry and Biophysics Reports, 2015)
